# Assay results taken from article PMC6774347 (European Journal of Organic Chemistry, 2019).
# Assays:
# [1] = Compound solubility in DMSO stock and in the biological assays; type: physicochemical; settings: for Compound crystallization in treated cells: CEM cells in complete media, 1 % v/v DMSO; for Solubility (in words): stock solutions at highest soluble concentration in DMSO
# CEM leukemia cell line = experiment: Differential nuclear staining; type: cell-based, human; settings: 48 h; for CEM cell death (in words): at the prepared / highest soluble concentrations; for Concentration inducing significant death in CEM cells: tested 100 µM to 0.5 µM
# Method in brief: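 Live-cell imaging differential nuclear staining with Hoechst 33342 (all nuclei) and propidium iodide (dead cells). DMSO stocks at highest soluble concentration were serially diluted and added to cells in complete medium (final 1 % v/v DMSO), 100 µM down to 0.5 µM. Read at 48 h in quadruplicate. Controls were untreated, 1 % DMSO and 1.62 mM H2O2. CC50 (50 % membrane-integrity loss versus untreated) was linearly interpolated between the two concentrations nearest 50 %.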
# TK+ VZV = experiment: Antiviral assay, plaque formation in HEL cells; type: cell-based, varicella-zoster virus (VZV); settings: Human alphaherpesvirus 3, HEL
# TK– VZV = experiment: Antiviral assay, plaque formation in HEL cells; type: cell-based, varicella-zoster virus (VZV); settings: Human alphaherpesvirus 3, HEL
# [2] = test system: MDA-MB-231 (MB-231) triple-negative breast cancer cell line; experiment: Differential nuclear staining; type: cell-based; settings: Homo sapiens, MDA-MB-231, 72 h
# Method in brief: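 MDA-MB-231 cells were stained with Hoechst 33342 and propidium iodide and imaged live. Serial dilutions from 100 µM (to 0.5 µM) in DMSO were added directly to cell-containing wells (final 1 % v/v DMSO). Read at 72 h in quadruplicate. Controls were untreated, 1 % DMSO and 1.62 mM H2O2. CC50 was linearly interpolated between the two concentrations flanking 50 % death relative to untreated cells.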
# CEM cells = experiment: Annexin V-FITC / propidium iodide apoptosis assay; type: cell-based, human; settings: 24 h, annexin-FITC and PI staining
compound,measurement,setting,value
"COc1cc(-c2cn(-c3cc(=O)oc4ccccc34)nn2)cc(OC)c1OC [Compound 13, 4‐(4‐(3,4,5‐Trimethoxyphenyl)‐1H‐1,2,3‐triazol‐1‐yl)‐2H‐chromen‐2‐one]",Compound crystallization in treated cells,[1],significant compound crystallization
same,CEM cell death (in words),CEM leukemia cell line,did not induce quantifiable CEM cell death
"COc1cc(-c2cn(-c3cc(=O)oc4ccc(C)cc34)nn2)cc(OC)c1OC [Compound 14, 6‐Methyl‐4‐(4‐(3,4,5‐trimethoxyphenyl)‐1H‐1,2,3‐triazol‐1‐yl)‐2H‐chromen‐2‐one]",CEM cell death (in words),CEM leukemia cell line,did not induce significant CEM cell death
"COc1cc(-c2cn(-c3cc(=O)oc4ccc(Cl)cc34)nn2)cc(OC)c1OC [Compound 15, 6‐Chloro‐4‐(4‐(3,4,5‐trimethoxyphenyl)‐1H‐1,2,3‐triazol‐1‐yl)‐2H‐chromen‐2‐one]",Solubility (in words),[1],one of the least soluble compounds in the series
same,CEM cell death (in words),CEM leukemia cell line,demonstrated cytotoxicity at its highest soluble concentration
"COc1cc(-c2cn(-c3cc(=O)oc4ccc(Br)cc34)nn2)cc(OC)c1OC [Compound 16, 6‐Bromo‐4‐(4‐(3,4,5‐trimethoxyphenyl)‐1H‐1,2,3‐triazol‐1‐yl)‐2H‐chromen‐2‐one]",Solubility (in words),[1],relatively soluble
same,CEM cell death (in words),CEM leukemia cell line,did not induce significant CEM cell death
"COc1cc(-c2cn(-c3cc(=O)oc4c(Cl)cc(Cl)cc34)nn2)cc(OC)c1OC [Compound 17, 6,8‐Dichloro‐4‐(4‐(3,4,5‐trimethoxyphenyl)‐1H‐1,2,3‐triazol‐1‐yl)‐2H‐chromen‐2‐one]",EC50,TK+ VZV,66.9 µM
same,CEM cell death (in words),CEM leukemia cell line,did not induce significant CEM cell death
"COc1cc(-c2cn(-c3cc(=O)oc4cc(C)ccc34)nn2)cc(OC)c1OC [Compound 18, 7‐Methyl‐4‐(4‐(3,4,5‐trimethoxyphenyl)‐1H‐1,2,3‐triazol‐1‐yl)‐2H‐chromen‐2‐one]",Compound crystallization in treated cells,[1],significant compound crystallization
same,CEM cell death (in words),CEM leukemia cell line,did not induce quantifiable CEM cell death
"COc1ccc2c(-n3cc(-c4cc(OC)c(OC)c(OC)c4)nn3)cc(=O)oc2c1 [Compound 19, 7‐Methoxy‐4‐(4‐(3,4,5‐trimethoxyphenyl)‐1H‐1,2,3‐triazol‐1‐yl)‐2H‐chromen‐2‐one]",Compound crystallization in treated cells,[1],significant compound crystallization
same,CEM cell death (in words),CEM leukemia cell line,did not induce quantifiable CEM cell death
"COc1cc(-c2cn(-c3ccccc3)nn2)cc(OC)c1OC [Compound 20, 1‐Phenyl‐4‐(3,4,5‐trimethoxyphenyl)‐1H‐1,2,3‐triazole]",EC50,TK+ VZV,39.9 µM
same,EC50,TK– VZV,39.1 µM
same,CC50,[2],55.4 µM
same,Solubility (in words),[1],the most readily soluble of the compounds
same,Mode of cell death (apoptosis vs necrosis),CEM cells,preferentially induces cell death via apoptosis
"COc1cc(OC)cc(-c2cn(-c3cc(=O)oc4ccc(Br)cc34)nn2)c1 [Compound 22, 6‐Bromo‐4‐(4‐(3,5‐dimethoxyphenyl)‐1H‐1,2,3‐triazol‐1‐yl)‐2H‐chromen‐2‐one]",EC50,TK+ VZV,58.5 µM
same,Concentration inducing significant death in CEM cells,CEM leukemia cell line,approximately 10 µM
"COc1ccc(-c2cn(-c3cc(=O)oc4ccc(Br)cc34)nn2)cc1 [Compound 23, 6‐Bromo‐4‐(4‐(4‐methoxyphenyl)‐1H‐1,2,3‐triazol‐1‐yl)‐2H‐chromen‐2‐one]",Concentration inducing significant death in CEM cells,CEM leukemia cell line,approximately 10 µM
"COc1cccc(-c2cn(-c3cc(=O)oc4ccc(Br)cc34)nn2)c1 [Compound 24, 6‐Bromo‐4‐(4‐(3‐methoxyphenyl)‐1H‐1,2,3‐triazol‐1‐yl)‐2H‐chromen‐2‐one]",Concentration inducing significant death in CEM cells,CEM leukemia cell line,approximately 10 µM
